# Laboratory results as given in article PMC9530962 (Redox Biology, 2022).
# Like-named read-outs stand apart in the source and are kept apart here.
# Experiments:
# Aristolochic lactam = format: in vivo; details: rats, after oral gavage of AAI
# [1] = format: in vivo, SD rats
# Procedure, shortened: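 Male SD rats (8 weeks, 200 ± 20 g) were acclimated for 1 week. Each rat got one intragastric dose of AAI, alone or with lycopene; controls were n = 6. Three rats were killed at each time point: 0.25, 0.5, 1, 2, 4, 8, 12, 24 and 48 h. Kidney (0.3–1 g) was homogenized in normal saline at 1:3 (w:v), and AAI was measured by HPLC.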
# [2] = test system: C57BL/6 mice with renal injury induced by aristolochic acid exposure; assay: AAN mouse model: body weight, kidney coefficient, HE/PAS histopathology; format: in vivo
# Procedure, shortened: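 Male SPF C57BL/6 mice (6 weeks, 18–20 g) were acclimated for 1 week, then split into 5 groups (n = 6). Dosing was intragastric for 28 days, with vehicle 0.5% CMC. AAI 10 mg/kg/day was given at 13:00, and LYC 5 or 20 mg/kg/day at 08:00. Mice were killed 24 h after the last dose. Kidney coefficient = kidney/body weight. Kidney sections were stained with HE, PAS and Masson and scored for histopathology and tubular injury.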
# [3] = test system: C57BL/6 mice with renal injury induced by aristolochic acid exposure; assay: Renal function, kidney injury markers and oxidative stress markers in AAN mice; format: in vivo; details: for Cr and BUN levels in the serum: mice
# Procedure, shortened: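 C57BL/6 AAN model: AAI 10 mg/kg/day intragastric for 28 days, with LYC 5 or 20 mg/kg/day given separately. Blood was taken 24 h after the last dose and centrifuged at room temperature for serum. Serum creatinine and BUN were measured with commercial kits, and serum KIM-1 and NGAL by ELISA. MDA, SOD, T-AOC and GSH-PX were measured with commercial kits.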
# [4] = test system: C57BL/6 mice with renal injury induced by aristolochic acid exposure; format: in vivo
# NRK52E cytotoxicity = format: cell-based; details: rat, NRK52E renal tubular epithelial cells
# Procedure, shortened: (§1)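 NRK52E rat tubular epithelial cells were seeded at 8000 cells/well. Treatment was 24 h with AAI (0–80 μM) or LYC (0–40 μM), or AAI 40 μM with LYC 5 or 10 μM; drug went in by medium change at 40–50% density. CCK-8 (10% in serum-free DMEM) was added for 2 h at 37 °C and A450 read. Viability % = (OD sample − OD blank)/(OD control − OD blank) × 100. Morphology and confluence were viewed by light microscopy.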
# NRK52E cells [5] = assay: NRK52E cytotoxicity; format: cell-based; details: NRK52E
# Procedure, shortened: as §1
# [6] = test system: Nrf2-HO-1 antioxidant pathway; format: cell-based; details: NRK52E
# [7] = test system: TNF-α/NF-κB signaling pathway; format: cell-based; details: NRK52E
# NRK52E cells [8] = format: cell-based
# [9] = HPLC determination of lycopene content in rat kidney after oral gavage; format: in vivo, SD rats; details: rats
# Procedure, shortened: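 Rats (male SD) got one intragastric dose of AAI plus lycopene, and three were killed per time point (0.25–48 h). For each sample, 0.5 g kidney was homogenized with 1 ml saline. Protein in 100 μL homogenate was precipitated with 100 μL absolute ethanol, then 200 μL n-hexane (0.01% BHT) was added. HPLC used a C18 column (150 × 4.6 mm, 5 μm) with methanol:acetonitrile:dichloromethane 50:33:17, detection at 472 nm, 25 °C.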
# [10] = test system: Nrf2 antioxidant system, NF-κB signaling pathway and apoptosis-related genes in kidney; assay: Nrf2 system, NF-κB pathway and apoptosis gene expression in kidneys of AAN mice; format: in vivo, C57BL/6 mice
# [11] = oral gavage of lycopene; ref Previous studies; cited from earlier work
# [12] = mice, AAN group (AAI 10 mg/kg/day, 28 days)
compound,measurement,setting,value
"COc1cccc2c1cc1c3c(cc4c(c32)OCO4)C(=O)N1 [ALI, Aristolochic lactam]",accumulation of ALI in the kidney after 2 h,Aristolochic lactam,no accumulation
"COc1cccc2c1cc([N+](=O)[O-])c1c(C(=O)O)cc3c(c12)OCO3 [AAI, Aristolochic acid A]",AA-I contents in kidney,"[1]; rats, Group AAI + LYC, 15min after intragastric administration",0
same,AA-I contents in kidney,"[1]; rats, Group AAI + LYC, 30min",7.955 ± 0.8107
same,AA-I contents in kidney,"[1]; rats, Group AAI + LYC, 1h",0
same,AA-I contents in kidney,"[1]; rats, Group AAI + LYC, 2h",1.516 ± 0.1493
same,AA-I contents in kidney,"[1]; rats, Group AAI + LYC, 4h",0
same,AA-I contents in kidney,"[1]; rats, Group AAI + LYC, 8h",0
same,AA-I contents in kidney,"[1]; rats, Group AAI + LYC, 12h",0
same,AA-I contents in kidney,"[1]; rats, Group AAI + LYC, 24h",0
same,AA-I contents in kidney,"[1]; rats, Group AAI + LYC, 48h",0
same,AA-I contents in kidney,"[1]; rats, Group AAI, 15min after intragastric administration",0
same,AA-I contents in kidney,"[1]; rats, Group AAI, 30min",8.546 ± 1.478
same,AA-I contents in kidney,"[1]; rats, Group AAI, 1h",0
same,AA-I contents in kidney,"[1]; rats, Group AAI, 2h",1.616 ± 0.04743
same,AA-I contents in kidney,"[1]; rats, Group AAI, 4h",0
same,AA-I contents in kidney,"[1]; rats, Group AAI, 8h",0
same,AA-I contents in kidney,"[1]; rats, Group AAI, 12h",0
same,AA-I contents in kidney,"[1]; rats, Group AAI, 24h",0
same,AA-I contents in kidney,"[1]; rats, Group AAI, 48h",0
same,time after feeding at which AAI has been metabolized completely in the kidney,"[1]; rats, oral gavage of AAI",2 h
same,contents of CR and BUN in the serum (preliminary experiment),"[2]; mice, AAI 10 mg/kg/day, vs normal control",significantly increased
same,body weight,[2]; [12],significantly reduced
same,scores of renal histopathology and tubular injury,[2]; [12],significantly increased
same,renal index,"[2]; mice, AAN group (AAI 10 mg/kg/day, 28 days) vs control",significantly lower
same,Cr and BUN levels in the serum,[3]; AAN group vs control,significantly higher
same,renal interstitium fibrosis (MASSON staining),"[4]; mice, AAN group vs control",severely fibrotic
same,expression of IL-12 in the kidneys,[4]; model mice vs control,decreased
same,"expression of TNF-α, IL-6, IL-10 in the kidneys",[4]; model mice vs control,increased
same,"viability at 24 h, 40 μM",NRK52E cytotoxicity,60%
same,degree of cell fusion,"NRK52E cells [5]; AAI group, light microscopy",about 50%
same,"expression of Nrf2, Keap-1, HO-1, NQO1, GSH-PX, and SOD",[6]; AAI exposure vs control,decreased
same,content of ROS,[6]; AAI group vs control,increased
same,"expression of NF-κB-p65, TNF-α, and IL-6",[7]; AAI group vs control,increased
same,NF-κB-P65 nuclear expression,"[7]; AAI group, immunofluorescence",significantly increased
same,number of apoptotic cells (early and late),"NRK52E cells [8]; AAI group vs control, flow cytometry",significantly increased
"CC(=O)O[C@@H]1CC[C@@]2(C)[C@@H](CC[C@]3(C)[C@@H]2C(=O)C=C2[C@@H]4[C@@H](C)[C@H](C)CC[C@]4(C)CC[C@]23C)[C@@]1(C)C(=O)O [AKBA, Acetyl-11-keto-β-boswellic acid]",content of ROS in the cells,"[6]; AKBA 40 μM, AAI 40 μM",decreased
same,"expression of Nrf2, keap-1, HO-1, NQO1","[6]; AKBA 40 μM, AAI 40 μM",increased
same,expression of Bcl-2,"[7]; AKBA 40 μM, AAI 40 μM",increased
same,"expression of NF-κB, TNF-α, Bax, Cleaved-Caspase3","[7]; AKBA 40 μM, AAI 40 μM",decreased
CC(C)=CCC/C(C)=C/C=C/C(C)=C/C=C/C(C)=C/C=C/C=C(C)/C=C/C=C(C)/C=C/C=C(\C)CCC=C(C)C [Lycopene],content of AAI in the kidney of rats fed with lycopene compared with AAI alone,[1]; AAI + lycopene vs AAI alone,no significant difference
same,time of highest lycopene content in the kidney,[9],6 h
same,lycopene content in the kidney after 24 h,[9]; 24 h,~0
same,damaged renal tissue (HE and PAS staining),[2]; AAN mice after lycopene intervention,significant improvement
same,body weight,"[2]; AAN mice, AL20 group (LYC 20 mg/kg/d + AAI 10 mg/kg/day, 28 days)",increased
same,renal tubular structure (HE and PAS staining),"[2]; mice, LYC group (LYC 20 mg/kg/d alone)",intact without signs of lesions
same,expression of AAI-induced lipid peroxidation product (MDA),[3]; AAN mice,significantly decreased
same,"expression of antioxidant enzyme systems (T-AOC, SOD, and GSH-PX)",[3]; AAN mice,increased
same,expression levels of KIM-1 and NGAL induced by AAI,"[3]; AAN mice, serum, ELISA",significantly reduced
same,Cr and BUN levels in the serum,[3]; LYC group,significantly lower
same,degree of renal fibrosis (MASSON staining),[4]; AAN mice after LYC intervention,alleviated
same,"expression of TNF-α, IL-6, IL-10 and IL-12 in the kidneys","[4]; AAN mice, LYC 5 and 20 mg/kg/d, Western-blot, RT-PCR, ELISA",reversed the expression of these genes in a dose-dependent manner
same,cell viability,"NRK52E cells [5]; LYC 5 μM, 10 μM together with AAI, 24 h, dose-dependent",increased
same,Nrf2 intranuclear expression,"[6]; AAI plus LYC intervention, dose-dependent",significant increase
same,content of ROS,"[6]; AAI plus LYC intervention, dose-dependent, DCFH-DA",significant decrease
same,NF-κB-P65 nuclear expression,"[7]; AAI plus LYC intervention, immunofluorescence",significantly decreased
same,"expression of NF-κB-p65, TNF-α, IL-6, IkB and IL-12",[7]; AAI plus LYC treatment,reversed the expression of these proteins
same,expression of IL-1β in the cells,"[7]; LYC treatment vs AAI group, immunofluorescence",significantly decreased
same,"expression of Bax, Cleaved-Caspase3, Cleaved-Caspase9, Bcl-2, Caspase-3, and Caspase-9","NRK52E cells [8]; AAI plus LYC intervention, Western-blot and RT-PCR",reversed the expression of these proteins
same,number of apoptotic cells,"NRK52E cells [8]; AAI plus LYC intervention, flow cytometry",significantly decreased
same,cellular mitochondrial damage,"NRK52E cells [8]; AAI plus LYC intervention, transmission electron microscopy",significantly reduced
same,"expression of NF-κB-p65, TNF-α, IL-6, IL-10, IL-1β, IκB and IL-12 in the kidney",[10]; LYC intervention,reversed the expression of these genes in a dose-dependent manner
same,"Nrf2, Keap-1, HO-1, NQO1, GSH-PX and SOD expression in the kidneys",[10]; lycopene treatment,reversed the expression of these proteins
same,time at which lycopene is most abundant in the kidney,[11],6 to 8 h
Cc1ccccc1C(=O)N1CCc2cc(-c3nc(NC(=O)Cc4ccc5c(c4)OCO5)sc3C)ccc21 [ML385],"effect of LYC on NF-κB, TNF-α, Bax, Cleaved-Caspase-3 and BCL-2 expression when ML385 was added","[7]; ML385 5 μM, AAI 40 μM, LYC",significantly reduced or even ineffective
same,effect of LYC on apoptosis (DAPI staining) after the addition of ML385,"NRK52E cells [8]; AAI, LYC, ML385",the effect of LYC was inhibited
